High-throughput results deposited in PubChem by several laboratories.
PLCb3 inh = PLC-beta3 (human) inhibition, primary screen; Q01970; Purified PLC-beta3, fluorogenic substrate, fluorescence; inhibition, % at 12.2 µM; hit rate 0.18% among 370,000; in the data active = inhibition above about 11%;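 note: 0% = median of compound wells on plate and 100% = full blocker control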
Tn6 DDE FP = disrupts Tn6 cyclic peptide binding to fibrin D-Dimer-E complex | hit rate 0.21% among 370,000 | Fibrin DD(E) TRITC-Tn6 fluorescence polarization displacement | AID 720509 | P02675 | inhibition, % at 8.3 µM;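 active = inhibition above a per-campaign cutoff: mean of compounds within control limits plus 3 SD, cut at about 15% in these data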;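 note: 0% = median of all compound wells on the plate and 100% = blocking peptide control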
proKLK7 act = proKLK7 (human) activation, primary screen | AID 652039 | P49862 | activation, % at 7 µM | hit rate 0.9% among 370,000 | purified proKLK7, EDANS-DABCYL substrate fluorescence; 100% is mature enzyme control, 0% vehicle;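 active = activation above the mean of all tested compounds plus 3 SD, computed per campaign excluding outliers beyond control limits, cut at about 13% in these data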
Target sequence (P49862 whole entry, looked up): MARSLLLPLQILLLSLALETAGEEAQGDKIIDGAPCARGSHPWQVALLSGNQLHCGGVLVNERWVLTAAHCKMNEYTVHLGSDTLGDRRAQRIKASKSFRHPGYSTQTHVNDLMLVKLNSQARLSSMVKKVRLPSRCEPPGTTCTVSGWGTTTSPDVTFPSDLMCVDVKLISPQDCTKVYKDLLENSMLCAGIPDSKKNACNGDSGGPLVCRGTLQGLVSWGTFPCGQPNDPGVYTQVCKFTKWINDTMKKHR
PLCg1 inh = inhibitors of human phospholipase C gamma1. AID 720700. hit rate 0.84% among 370,000. purified PLC-gamma1, fluorogenic substrate, fluorescence. inhibition, % at 12.2 µM
Tn7 DDE FP = disrupts Tn7 cyclic peptide binding to fibrin D-Dimer-E complex; P02675; FP displacement of FITC-Tn7 peptide from fibrin DD(E); 0% = median of compound wells per plate; inhibition, % at 8.3 µM; hit rate 0.13% among 370,000; AID 720508;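 active = inhibition above the mean of compounds falling within the control limits plus 3 SD of them, cut at about 14% in these data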;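 note: 0% = plate median of compound wells and 100% = 10 µM Aha-Tn7 peptide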
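System: human fibrin DD(E); quantity: Fibrin-DD(E) at 2 µM final; also added: fluorescent Tn7 probe at 0.1 µM; compound dosing: single nominal test concentration of 8.3 µM per compound; schedule: 10 min preincubation, 3 h with tracer, room temperature; detection: fluorescence polarization of the labelled Tn7 tracer; repeats: one replicate per compound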
NRP1-CendR mod = modulators of CendR peptide binding to human neuropilin-1; O14786; FAM-RPARPAR peptide binding to NRP-1, fluorescence polarization; inhibition, % at 25 µM; hit rate 0.85% among 360,000;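 active = inhibition or corrected inhibition above about 18%, plus a signal ratio from 0.5 to 1.5, limit read from the data, passing the limit was not always enough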
PLCg1 ctr = inhibits human PLC-gamma1 in PLC-beta3 counter-screen | shares compounds with PLCg1 inh | purified PLC-gamma1, fluorogenic substrate, fluorescence | inhibition, % at 12.3 µM | hit rate 3.1% among 3,300
PLCbeta3 conf = confirmation of human PLC-beta3 inhibitors; inhibition, % at 12.3 µM; shares compounds with PLCg1 inh; purified PLC-beta3, fluorogenic substrate fluorescence; hit rate 1% among 3,300; in the data active = inhibition above about 11%
* marks the source's active call; other numbers are inactive results. Rows were chosen to be rich in hits. Some 3% of all compounds tested hit in one or more screens of this group. Cut-off read from the data, not from the text of the source, unless noted: active = inhibition above about 9.5%; inactive = the rest.

CCOc1ccc(CO/N=C/c2c(C)[nH]c(=O)[nH]c2=O)cc1 was read as PLCb3 inh 0, Tn6 DDE FP -7, proKLK7 act -1, PLCg1 inh 13*, Tn7 DDE FP 0, NRP1-CendR mod 11, PLCg1 ctr -2 and PLCbeta3 conf -2.
`O=[N+]([O-])c1cccc(-c2c(-c3ccccc3)ncc3ccc(F)cc23)c1` gave PLCb3 inh 11*, Tn6 DDE FP 6, proKLK7 act 0, PLCg1 inh 6, Tn7 DDE FP -9, NRP1-CendR mod 7, PLCg1 ctr -2 and PLCbeta3 conf -2.
`COc1ccc(-c2nnc(SCC(=O)NCc3cccs3)n2CC(C)C)cc1` gave PLCb3 inh 9, Tn6 DDE FP -2, proKLK7 act 0, PLCg1 inh 10*, Tn7 DDE FP 7, NRP1-CendR mod 1, PLCg1 ctr -3 and PLCbeta3 conf 1.
For COc1ccc(S(=O)(=O)N2CCC(c3nc4ccccc4o3)CC2)c(OC)c1 the results were PLCb3 inh 4, Tn6 DDE FP -4, proKLK7 act 0, PLCg1 inh 6 and Tn7 DDE FP 7.
Cc1ccc(-c2cc(-c3nnc(SCC(=O)N4CCOCC4)n3N)[nH]n2)cc1 was read as PLCb3 inh 2, Tn6 DDE FP -3, proKLK7 act 1, PLCg1 inh 2 and Tn7 DDE FP -1.
For Cc1ccc(NC(=S)N2CCN(c3ccccn3)CC2)cc1C the results were PLCb3 inh 0, Tn6 DDE FP -1, proKLK7 act 0, PLCg1 inh 11*, Tn7 DDE FP -1, NRP1-CendR mod 5, PLCg1 ctr -1 and PLCbeta3 conf 2.
Screening Cc1cc(C)nc(Nc2nc(-c3ccccc3)cs2)n1 returned PLCb3 inh 4, Tn6 DDE FP 5, proKLK7 act -1, PLCg1 inh 3, Tn7 DDE FP 8 and NRP1-CendR mod 2.
Screening Cn1c(SCC(=O)NCCN2CCCCC2)nc2cccnc21 returned PLCb3 inh 6, Tn6 DDE FP -3, proKLK7 act 0, PLCg1 inh 2 and Tn7 DDE FP -3.
For COc1ccc(Cn2ccc3ccc(-c4ccc5ccn(C(=O)c6cccc(OC)c6)c5c4)cc32)cc1 the results were PLCb3 inh -55, Tn6 DDE FP 0, proKLK7 act -20, PLCg1 inh -34 and Tn7 DDE FP 1.
For Cc1cc(-n2c(C)cc(C(=O)CSc3nnc4sc5ccccc5n34)c2C)no1 the results were PLCb3 inh 11*, Tn6 DDE FP 8, proKLK7 act 1, PLCg1 inh 4, Tn7 DDE FP 3, NRP1-CendR mod 11, PLCg1 ctr -5 and PLCbeta3 conf -3.
Cn1c(/C(C#N)=C/c2cccc(O)c2)nc2ccccc21 was read as PLCb3 inh -10, Tn6 DDE FP 0, proKLK7 act 0, PLCg1 inh -8, Tn7 DDE FP 1 and NRP1-CendR mod 4.
O=C(COC(=O)c1ccccc1[N+](=O)[O-])Nc1cc(S(=O)(=O)N2CCOCC2)ccc1N1CCCC1 was read as PLCb3 inh -6, Tn6 DDE FP -7, proKLK7 act 0, PLCg1 inh 12*, Tn7 DDE FP -1, NRP1-CendR mod 4, PLCg1 ctr 2 and PLCbeta3 conf 3.
CC(C)(C)CSc1nnc(-c2cccnc2)n1Cc1ccccc1 was read as PLCb3 inh 2, Tn6 DDE FP 6, proKLK7 act 0, PLCg1 inh 2 and Tn7 DDE FP 7.
Screening COC(=O)[C@H](C(C)C)N(Cc1ccccc1)S(=O)(=O)CCN1CCCC1 returned PLCb3 inh 2, Tn6 DDE FP 5, proKLK7 act 1, PLCg1 inh 6, Tn7 DDE FP -7 and NRP1-CendR mod -1.
Screening CCCC1CCC2(CC1)CCC2OC(=O)Nc1cc(C)cc(C)c1 (configuration not stated) returned PLCb3 inh 2, Tn6 DDE FP 2, PLCg1 inh -1 and Tn7 DDE FP 2.
CSc1cc(SC)ncn1 was read as PLCb3 inh 12*, Tn6 DDE FP -5, proKLK7 act -1, PLCg1 inh 5, Tn7 DDE FP 0, NRP1-CendR mod 4, PLCg1 ctr -6 and PLCbeta3 conf -1.
CN(C)S(=O)(=O)c1ccc(C(=O)Nc2nnc(Cc3ccccc3)s2)cc1 was read as PLCb3 inh 11*, Tn6 DDE FP -2, proKLK7 act 0, PLCg1 inh 9, Tn7 DDE FP -1, NRP1-CendR mod -7, PLCg1 ctr -4 and PLCbeta3 conf -13.
For Cc1cc(O)cc(=O)n1-c1cccc(Br)c1 the results were PLCb3 inh 0, Tn6 DDE FP 0, proKLK7 act 0, PLCg1 inh -4 and Tn7 DDE FP 1.
`Cc1ccc(-c2nn(-c3ccccc3)cc2C(=O)Nc2ccc(C)c(S(=O)(=O)N3CCOCC3)c2)cc1` gave PLCb3 inh 4, Tn6 DDE FP -18, proKLK7 act 0, PLCg1 inh 9.6*, Tn7 DDE FP -3, NRP1-CendR mod -13, PLCg1 ctr -5 and PLCbeta3 conf -9.
CN(C)c1cccc(NC(=O)C2(C)CC2(Cl)Cl)c1 (configuration not stated) was read as PLCb3 inh 16*, Tn6 DDE FP 3, proKLK7 act 0, PLCg1 inh 5, Tn7 DDE FP 9, NRP1-CendR mod 6, PLCg1 ctr -8 and PLCbeta3 conf -11.
`CC(C)C[C@H]1COc2cc(N3CCCC3)ccc2S(=O)(=O)N1C` gave PLCb3 inh -1, Tn6 DDE FP 1, proKLK7 act 0, PLCg1 inh 0 and Tn7 DDE FP 2.
`COC(=O)c1cn(C)c2ccc(S(=O)(=O)N(C)C3CCCCC3)cc2c1=O` gave PLCb3 inh 8, Tn6 DDE FP -4, proKLK7 act 0, PLCg1 inh 11*, Tn7 DDE FP 0, NRP1-CendR mod -17, PLCg1 ctr 1 and PLCbeta3 conf 2.
